# HTRA1 inhibitor = HTRA1 serine protease inhibitors, primary screen, biochemical, fluorescence polarization, HTS | Q92743 | 340,000 compounds, 0.5% hits | inhibition, % at 5.96 µM | AID 504803, 2011 | recombinant HTRA1, FP-rhodamine activity-based probe; in the data active = inhibition above about 36%;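 note: 0% = enzyme with DMSO and 100% = wells lacking enzyme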
# Target sequence (Q92743 whole entry, looked up): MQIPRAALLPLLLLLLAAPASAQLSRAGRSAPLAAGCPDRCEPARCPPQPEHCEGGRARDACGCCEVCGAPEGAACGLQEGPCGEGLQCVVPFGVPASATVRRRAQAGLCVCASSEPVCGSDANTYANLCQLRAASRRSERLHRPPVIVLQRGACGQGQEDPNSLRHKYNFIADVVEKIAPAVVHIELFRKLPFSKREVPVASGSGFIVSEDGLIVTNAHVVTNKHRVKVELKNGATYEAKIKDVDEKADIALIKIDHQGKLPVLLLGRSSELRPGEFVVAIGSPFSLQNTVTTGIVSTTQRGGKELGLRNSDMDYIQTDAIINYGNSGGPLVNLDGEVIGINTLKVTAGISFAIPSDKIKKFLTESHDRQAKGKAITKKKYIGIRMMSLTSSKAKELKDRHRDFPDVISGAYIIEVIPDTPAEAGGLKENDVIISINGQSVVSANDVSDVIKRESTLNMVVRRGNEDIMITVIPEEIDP
# SIAE primary = human SIAE inhibitors, primary screen, biochemical, fluorescence polarization, FP-Rh probe, 1536-well HTS | 370,000 compounds, 0.69% hits | AID 1053197, 2014 | inhibition, % at 9.66 µM | SIAE FP-Rh probe binding;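 active = inhibition above a cutoff: mean of compounds within the control limits plus 3 SD of those, cut at about 17% in these data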;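 note: 0% = plate median of compound wells and 100% = probe without SIAE protein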
# ARNT TACC3 PPI = disruptors of ARNT/TACC3 protein interaction, primary screen, biochemical, AlphaScreen, single concentration | Transforming acidic coiled-coil-containing protein 3 (Homo sapiens), Q9Y6A5 | 390,000 compounds, 0.66% hits | AlphaScreen His-ARNT PAS-B/GST-TACC3 binding, luminescence; TACC3 fragment carries E629A point mutation | inhibition, % at 9.99 µM;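 active = mean inhibition of replicates at least 50% and at least half of replicates each reaching 50%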;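 note: 0% = complete ARNT plus TACC3 wells and 100% = ARNT alone without TACC3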
# ABHD4 inh = ABHD4 inhibitors, primary screen, biochemical, fluorescence polarization, mouse. purified mABHD4, FP-Rh probe fluorescence polarization. inhibition, % at 8.92 µM. 370,000 compounds, 0.54% hits;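 active = inhibition exceeding the mean over every tested compound plus 3 SD, cut at about 30% in these data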;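 note: 0% = plate median of compound wells and 100% = S159A mutant with DMSO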
#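 Assay system: mABHD4 protein; medium: HEPES pH 7.0, NaCl, Pluronic buffer; dosing: 8.92 µM, single dose; schedule: 45 min + 60 min at 25 °C; signal: FP readout, ex 525 nm / em 598 nm; read-out: normalized percent inhibition of probe labeling; repeats: single replicate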
# TCR-CD3 inh = inhibitors of human TCR-CD3 interaction, primary screen, biochemical, fluorescence, TAMRA-labeled TCR probe; T-cell receptor (TCR); inhibition, % at 9.4 µM; 360,000 compounds, 0.37% hits; AID 651800, 2012; in the data active = inhibition above about 19%;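 note: recombinant mutant TCR 2C K166C tagged with TAMRA read by polarization; 0% = receptor in buffer alone and 100% = receptor with positive control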
# mABHD4 conf = ABHD4 inhibitors, retest, confirmation, biochemical, fluorescence polarization, mouse; purified mABHD4, FP-Rh probe fluorescence polarization; inhibition, % at 8.92 µM; shares compounds with ABHD4 inh; 1,800 compounds, 55% hits;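 active = mean inhibition across replicates above the hit cutoff set in the primary screen, cut at about 30% in these data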;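 note: 0% = wild-type ABHD4 with DMSO and 100% = catalytically dead S159A mutant with DMSO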
# Active calls of the source: *; nt = not tested or not shown; ! = a repeat was not active. Hits are enriched below; roughly 1.8% of the tested compounds scored in any of these assays.
SMILES,HTRA1 inhibitor,SIAE primary,ARNT TACC3 PPI,ABHD4 inh,TCR-CD3 inh,mABHD4 conf
CC(C)=C1C(=O)NN(c2ccc(C)c(Cl)c2)C1=O,34.2,11.6,-71.6,36.9*,3.7,21.0
CC1CN(Cc2ccccc2Cl)CC(C)O1 (configuration not stated),7.6,-2.2,0.9,7.4,-3.0,nt
COc1ccc(-n2cccc2/C=C2/NC(=O)N(c3cccc(Cl)c3)C2=O)cc1,-11.2,-1.7,-4.2,0.2,-2.3,nt
COC(=O)C1=C(C)N(Cc2cccc(C(F)(F)F)c2)C(=NCc2ccc3c(c2)OCO3)NC1c1ccc(Cl)cc1 (configuration not stated),nt,-2.6,nt,39.9*,8.7,82.2*
O=C(NCc1ccncc1)C1CCN(S(=O)(=O)c2cccc(C(F)(F)F)c2)CC1,2.0,0.5,-4.4,-4.3,-11.8,nt
C[C@@H]1CN([C@H](C)CO)C(=O)c2cc(C3=CCCC3)cnc2O[C@@H]1CN(C)C(=O)Nc1ccccc1,nt,nt,-2.9,nt,nt,nt
O=C(/C=C/c1ccco1)Nc1nc(-c2ccccc2)cs1,-15.7,-1.7,-0.7,-10.7,-3.2,nt
CC(=S)/C=C1\Sc2ccccc2N1C,-1.7,0.9,6.2,-12.8,-5.4,nt
COc1ccc(N2C(=O)c3cccc4c(N(C)CCO)ccc(c34)C2=O)cc1,1.6,-7.7,0.4,4.8,5.5,nt
CCCC#Cc1cnc2c(c1)C(=O)N([C@H](C)CO)C[C@@H](C)[C@@H](CN(C)C(=O)Cc1ccncc1)O2,nt,nt,-9.2,nt,nt,nt
CC(=O)NS(=O)(=O)c1ccc(NC(=O)c2ccc(Cl)cc2[N+](=O)[O-])cc1,-2.7,-9.8,8.0,-5.1,-8.9,nt
O=C(CCCN1CCN(c2ccccc2)CC1)c1ccc(F)cc1,7.0,-4.7,nt,-8.1,-21.7,nt
O=C(NNc1nc2ccccc2s1)Nc1ccc(F)cc1,7.0,12.5,-0.4,38.0*,-0.4,0.8
CCCCNc1c(-c2ccc(OC)c(SC3CCCCC3)c2)nc2ccc(C)cn12,-1.4,2.9,7.0,33.1*!,-3.5,37.1*
Cn1c(-c2ccsc2)c(-c2cccs2)c2cc(-c3ccc4cc[nH]c4c3)ccc21,18.8,12.5,-3.4,34.9*,-4.6,39.7*
N#CC1=C(N)Oc2cc(N)ccc2C1c1ccccc1Cl (configuration not stated),2.9,0.5,-4.6,29.8*,-0.1,-4.3
CCC(=O)NC1=C(Cl)C(=O)C(NC(=O)CC)=C(Cl)C1=O,6.7,6.9,5.6,34.5*,-3.1,39.9*
CCOc1ccc2[nH]c3c(NCCC(C)C)ncnc3c2c1,7.3,10.9,-6.8,38.9*,-5.0,39.0*
COc1ccc(C2=CC(=O)N(Nc3ccccc3)C2=O)cc1,nt,0.6,nt,17.4,7.0,nt
COc1ccc(Nc2nc(NC(C)(C)C)nc(N3CCCC3)n2)c(OC)c1,5.5,14.2,14.8,34.0*,0.2,48.4*
Cc1ccc(C(=O)O)cc1-c1ccc(/C=C2\SC(=O)N(CC(=O)Nc3ccccc3)C2=O)o1,-22.7,-26.8,-2.2,11.7,8.0,nt
Cc1cc(C(=O)O)ccc1-c1ccc(/C=C2\NC(=O)N(Cc3ccccc3Cl)C2=O)o1,-9.1,nt,-4.0,nt,nt,nt
COc1ccc2nc(Nc3nc(C)c(C(C)=O)s3)sc2c1,14.9,5.1,-2.1,35.1*,1.2,54.1*
COc1ccc(-c2cc3ccccc3n2CC(O)CN2CCC(C)CC2)cc1 (configuration not stated),-9.1,-0.8,-5.3,11.0,0.8,nt
CC1CC(C)C(=O)C(C(CC2CC(=O)NC(=O)C2)OC(=O)CC(=O)c2ccccc2)C1 (configuration not stated),2.1,0.0,2.5,60.0*,1.2,15.1
SMILES,HTRA1 inhibitor,SIAE primary,ARNT TACC3 PPI,ABHD4 inh,TCR-CD3 inh,mABHD4 conf
C[C@@H]1CN([C@H](C)CO)C(=O)c2cc(NS(=O)(=O)c3cn(C)cn3)ccc2O[C@@H](C)CCCCO[C@H]1CN(C)S(=O)(=O)c1ccccc1,nt,nt,-5.6,nt,nt,nt
CCCNC(=O)N1C[C@@H](O)COC[C@H]2O[C@@H](CC(=O)N3CCCCC3)CC[C@@H]21,nt,nt,6.6,nt,nt,nt
CC1=NN(c2ccc(C(=O)O)cc2)C(=O)/C1=C/c1ccc(-c2ccccc2F)o1,0.2,nt,-7.6,nt,nt,nt
CCN(CC)S(=O)(=O)c1ccc(N2CCCCC2)c(NC(=O)C2CSC3(C)CCC(=O)N23)c1 (configuration not stated),-9.1,2.5,nt,39.9*,-0.5,36.4*
O=C1NN(c2ccc(Cl)c(Cl)c2)C(=O)/C1=C/c1ccc(-c2ccccc2C(=O)O)o1,2.4,3.9,22.5,30.9*,-3.7,65.3*
CCCNC(=O)N1C[C@H](O)COC[C@@H]2O[C@@H](CC(=O)N3CCOCC3)CC[C@H]21,nt,nt,-17.7,nt,nt,nt
CC(C)N1CC2(CC(c3ccccc3C(F)(F)F)=NO2)CN1C(=O)c1ccc(C(C)(C)C)cc1 (configuration not stated),-27.2,-6.7,nt,52.8*,-5.3,43.1*
Cn1c(-c2ccc3c(c2)OCO3)cnc1NCc1ccccc1,-5.8,-0.2,9.0,11.9,0.9,nt
CNC(=O)C[C@H]1CC[C@H]2[C@@H](COc3ccc(NC(=O)Nc4c(C)noc4C)cc3C(=O)N2C)O1,nt,nt,-7.0,nt,nt,nt
CN(c1ccccc1)c1ccc(/C=C(\CCC(=O)O)c2nc3ccccc3s2)cc1[N+](=O)[O-],31.0,13.8,12.4,68.6*,3.4,61.9*
CN(C)c1ccc(N=Nc2ccc3ncccc3c2)cc1,12.8,-1.0,20.1,7.0,3.7,nt
C[C@@H]1CN([C@H](C)CO)S(=O)(=O)c2ccc(-c3ccccc3F)cc2O[C@H]1CN(C)C,nt,nt,0.0,nt,nt,nt
C[C@@H]1CN([C@@H](C)CO)C(=O)Cc2cc(NC(=O)CCCN(C)C)ccc2O[C@H]1CN(C)Cc1ccc(C(F)(F)F)cc1,nt,nt,10.4,nt,nt,nt
Cc1ccccc1NC(=O)Cc1nc(COC(=O)c2ccc([N+](=O)[O-])cc2)cs1,1.1,-3.9,0.7,24.8,3.6,nt
CC1(C)Cc2c(c(-c3ccco3)[nH]c(=O)c2C#N)CS1,8.0,10.3,-16.9,30.0*,15.1,5.0
Oc1ccc(C=Nc2cccc3ccccc23)c(O)c1,19.0,3.3,6.9,30.3*,2.5,10.4
O=C(C[C@@H]1CC[C@@H]2[C@H](COC[C@@H](O)CN2C(=O)c2ccc(F)cc2)O1)NCCCN1CCOCC1,nt,nt,-4.5,nt,nt,nt
O=[N+]([O-])c1ccc(-c2nnc(-c3ccccc3)c(NCCCO)n2)cc1,0.2,-4.4,-4.7,-2.9,-1.9,nt
O=C(O)C1CCN(S(=O)(=O)c2ccc3[nH]ccc3c2)CC1,1.5,-0.2,nt,29.7*,-0.2,29.2
